Results taken from ChEMBL document CHEMBL4342503, “Diazabicyclooctane Functionalization for Inhibition of β-Lactamases from Enterobacteria” (2020).
Calls of active or inactive are those of the source. The rule behind the calls is not given here.

Legend:
Escherichia coli [1] = experiment: Antibacterial activity against Escherichia coli Top10 without harboring AmpC assessed as cefotaxime MIC by CLSI protocol based method (reference value: 0.125 ug/ml); format: functional
[2] = Inhibition of KPC-2 (unknown origin) expressed in Escherichia coli BL21 DE3 assessed as K2/Ki ratio using nitrocefin as substrate by spectrophotometry
Procedure, shortened: (§1)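 His-tagged enzymes expressed in E. coli BL21(DE3) (IPTG 0.5 mM, 16°C, 18 h), purified by Ni-NTA and size exclusion in 25 mM Tris-HCl pH 7.5, 300 mM NaCl. Carbamoylation k2/Ki from progress curves, reporter nitrocefin 100 μM, 20°C, 100 mM MES pH 6.4; inhibitor up to 100 μM; ≥6 curves, ≥2 independent experiments.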

Escherichia coli [3] = experiment: Antibacterial activity against Escherichia coli Top10 harboring AmpC assessed as cefotaxime MIC by CLSI protocol based method (reference value: 256 ug/ml); format: functional
Enterobacter cloacae [4] = experiment: Inhibition of Enterobacter cloacae AmpC expressed in Escherichia coli BL21 DE3 assessed as K2/Ki ratio using nitrocefin as substrate by spectrophotometry; procedure, shortened: as §1
[5] = Inhibition of TEM1 (unknown origin) expressed in Escherichia coli BL21 DE3 assessed as K2/Ki ratio using nitrocefin as substrate by spectrophotometry; procedure, shortened: as §1
Bacteria = experiment: Inhibition of bacterial KPC-2 N132G mutant expressed in Escherichia coli BL21 DE3 assessed as K2/Ki ratio using nitrocefin as substrate by spectrophotometry; procedure, shortened: as §1
Escherichia coli [6] = experiment: Antibacterial activity against Escherichia coli Top10 harboring KPC-2 assessed as aztreonam MIC by CLSI protocol based method (reference value: 2048 ug/ml); format: functional
Escherichia coli [7] = experiment: Antibacterial activity against Escherichia coli Top10 assessed as cefamandole MIC by CLSI protocol based method (reference value: 2 ug/ml); format: functional
Procedure, shortened: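 Broth microdilution in cation-adjusted Mueller-Hinton broth following CLSI. Strain carries a β-lactamase gene cloned in pTRC-99k (kanamycin marker); preculture in BHI with IPTG (500 μM) and kanamycin (50 μg/ml); IPTG (500 μM) also in plates to induce enzyme. β-Lactam MIC read with or without inhibitor at fixed 15 μM (4 μg/ml for avibactam; clavulanate 4 μg/ml). Median of five biological repeats from two independent experiments.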

Escherichia coli [8] = experiment: Antibacterial activity against Escherichia coli Top10 without harboring CTX-M-15 assessed as amoxicillin MIC by CLSI protocol based method (reference value: 8 ug/ml); format: functional
Escherichia coli [9] = experiment: Antibacterial activity against Escherichia coli Top10 harboring OXA-48 assessed as ertapenem MIC by CLSI protocol based method (reference value: 8 ug/ml); format: functional
Escherichia coli [10] = experiment: Antibacterial activity against Escherichia coli Top10 harboring TEM1 assessed as cefamandole MIC by CLSI protocol based method (reference value: 2048 ug/ml); format: functional
Escherichia coli [11] = experiment: Antibacterial activity against Escherichia coli Top10 without harboring OXA-48 assessed as ertapenem MIC by CLSI protocol based method (reference value: < 0.03 ug/ml); format: functional
Escherichia coli [12] = experiment: Antibacterial activity against Escherichia coli Top10 harboring CTX-M-15 assessed as amoxicillin MIC by CLSI protocol based method (reference value: 2048 ug/ml); format: functional
Escherichia coli [13] = experiment: Antibacterial activity against Escherichia coli Top10 without harboring KPC-2 assessed as aztreonam MIC by CLSI protocol based method (reference value: 0.5 ug/ml); format: functional
[14] = Inhibition of OXA-48 expressed in Escherichia coli BL21 DE3 assessed as K2/Ki ratio using CENTA as substrate by spectrophotometry
Procedure, shortened: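 OXA-48 expressed in E. coli BL21(DE3) (IPTG 0.5 mM, 16°C, 18 h), purified by Ni-NTA and size exclusion. Carbamoylation k2/Ki by spectrophotometric progress curves with CENTA 100 μM as reporter, 20°C, 100 mM MES pH 6.4; inhibitor up to 100 μM; ≥6 curves from ≥2 independent experiments.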

Enterobacter cloacae [15] = experiment: Inhibition of Enterobacter cloacae CTX-M-15 N132G mutant expressed in Escherichia coli BL21 DE3 assessed as K2/Ki ratio using nitrocefin as substrate by spectrophotometry; procedure, shortened: as §1
Enterobacter cloacae [16] = experiment: Inhibition of Enterobacter cloacae CTX-M-15 expressed in Escherichia coli BL21 DE3 assessed as K2/Ki ratio using nitrocefin as substrate by spectrophotometry; procedure, shortened: as §1

SMILES | MIC (Escherichia coli [1]) [µg/mL] | Ratio [2] [M⁻¹ s⁻¹] | MIC (Escherichia coli [3]) [µg/mL] | Ratio (Enterobacter cloacae [4]) [M⁻¹ s⁻¹] | Ratio [5] [M⁻¹ s⁻¹] | Ratio (Bacteria) [M⁻¹ s⁻¹] | MIC (Escherichia coli [6]) [µg/mL] | MIC (Escherichia coli [7]) [µg/mL] | MIC (Escherichia coli [8]) [µg/mL] | MIC (Escherichia coli [9]) [µg/mL] | MIC (Escherichia coli [10]) [µg/mL] | MIC (Escherichia coli [11]) [µg/mL] | MIC (Escherichia coli [12]) [µg/mL] | MIC (Escherichia coli [13]) [µg/mL] | Ratio [14] | Ratio (Enterobacter cloacae [15]) [M⁻¹ s⁻¹] | Ratio (Enterobacter cloacae [16]) [M⁻¹ s⁻¹]
O=C1N2C[C@@H](CC[C@H]2Cn2cc(-c3ccccc3)nn2)N1OS(=O)(=O)[O-].[Na+] | 0.25 | 930 | 128 | 200 | 4700 | 21 | 64 | 4 | 8 | 8 | 16 | < 0.03 | 64 | 0.25 | 110 M⁻¹ s⁻¹ | 140 | 6900
O=C1N2C[C@@H](CC[C@H]2Cn2ccnn2)N1OS(=O)(=O)[O-].[Na+] | 0.125 | 280 | 16 | 210 | 1200 | 31 | 512 | 2 | 8 | 8 | 8 | < 0.03 | 64 | 0.25 | 140 M⁻¹ s⁻¹ | 6.6 | 280
NC(=O)[C@@H]1CC[C@@H]2CN1C(=O)N2OS(=O)(=O)[O-].[Na+] [AVIBACTAM SODIUM] | 0.125 | 26000 | 1 | 18000 | 88000 | 53 | 0.5 | 2 | 2 | 0.5 | 2 | < 0.03 | 2 | 0.25 | 980 M⁻¹ s⁻¹ | 70 | 130000
O=C(NC1CCNCC1)[C@@H]1CC[C@@H]2CN1C(=O)N2OS(=O)(=O)[O-].[Na+] | 0.125 | 10000 | 0.25 | 15000 | 43000 | – | 0.5 | 2 | 2 | 8 | 4 | < 0.03 | 16 | 0.25 | inactive | – | 960
CC(C)(C)OC(=O)NCc1cn(C[C@@H]2CC[C@@H]3CN2C(=O)N3OS(=O)(=O)[O-])nn1.[Na+] | 0.125 | 540 | 128 | 51 | 2800 | – | 512 | 2 | 8 | 16 | 128 | < 0.03 | 1020 | 0.25 | 210 M⁻¹ s⁻¹ | – | 130
CC(C)(C)OC(=O)N1CCC(c2cn(C[C@@H]3CC[C@@H]4CN3C(=O)N4OS(=O)(=O)[O-])nn2)CC1.[Na+] | 0.125 | 830 | 128 | 29 | 1700 | – | 2050 | 2 | 8 | 16 | 256 | < 0.03 | 4100 | 0.25 | 210 M⁻¹ s⁻¹ | – | 230
O=C1N2C[C@@H](CC[C@H]2Cn2cc(-c3cccnc3)nn2)N1OS(=O)(=O)[O-].[Na+] | 0.125 | 550 | 128 | 85 | 1400 | – | 32 | 2 | 2 | 8 | 8 | < 0.03 | 32 | 0.25 | inactive | – | 1700
NCc1cn(C[C@@H]2CC[C@@H]3CN2C(=O)N3OS(=O)(=O)O)nn1.O=C(O)C(F)(F)F | 0.125 | 120 | 128 | 16 | 3100 | – | 32 | 4 | 4 | 8 | 4 | < 0.03 | 128 | 0.25 | inactive | – | 88
O=C(O)C(F)(F)F.O=C1N2C[C@@H](CC[C@H]2Cn2cc(C3CCNCC3)nn2)N1OS(=O)(=O)O | 0.125 | 340 | 128 | 26 | 3600 | – | 32 | 2 | 4 | 8 | 4 | < 0.03 | 64 | 0.25 | inactive | – | 350
CC(C)(C)OC(=O)NCCC(=O)Nc1ccc(-c2cn(C[C@@H]3CC[C@@H]4CN3C(=O)N4OS(=O)(=O)[O-])nn2)cc1.[Na+] | 0.125 | 1100 | 128 | 180 | 3700 | – | 512 | 2 | 8 | 16 | 256 | < 0.03 | 768 | 0.5 | 150 M⁻¹ s⁻¹ | – | 2400
